Where a chain is given by its changes, count along the chain named. Read-outs that look alike come from different tables or passages of the source.
Tests used:
Format in all cases: cell-based
CLC-0 E166Y mutant = molecular target: T1, CLC-0 E166Y mutant (Torpedo marmorata, UniProt P21564, C212S/E166Y); details: read-out: Apparent affinity (K1/2)
T1 sequence (P21564 1-805 E166Y/C212S): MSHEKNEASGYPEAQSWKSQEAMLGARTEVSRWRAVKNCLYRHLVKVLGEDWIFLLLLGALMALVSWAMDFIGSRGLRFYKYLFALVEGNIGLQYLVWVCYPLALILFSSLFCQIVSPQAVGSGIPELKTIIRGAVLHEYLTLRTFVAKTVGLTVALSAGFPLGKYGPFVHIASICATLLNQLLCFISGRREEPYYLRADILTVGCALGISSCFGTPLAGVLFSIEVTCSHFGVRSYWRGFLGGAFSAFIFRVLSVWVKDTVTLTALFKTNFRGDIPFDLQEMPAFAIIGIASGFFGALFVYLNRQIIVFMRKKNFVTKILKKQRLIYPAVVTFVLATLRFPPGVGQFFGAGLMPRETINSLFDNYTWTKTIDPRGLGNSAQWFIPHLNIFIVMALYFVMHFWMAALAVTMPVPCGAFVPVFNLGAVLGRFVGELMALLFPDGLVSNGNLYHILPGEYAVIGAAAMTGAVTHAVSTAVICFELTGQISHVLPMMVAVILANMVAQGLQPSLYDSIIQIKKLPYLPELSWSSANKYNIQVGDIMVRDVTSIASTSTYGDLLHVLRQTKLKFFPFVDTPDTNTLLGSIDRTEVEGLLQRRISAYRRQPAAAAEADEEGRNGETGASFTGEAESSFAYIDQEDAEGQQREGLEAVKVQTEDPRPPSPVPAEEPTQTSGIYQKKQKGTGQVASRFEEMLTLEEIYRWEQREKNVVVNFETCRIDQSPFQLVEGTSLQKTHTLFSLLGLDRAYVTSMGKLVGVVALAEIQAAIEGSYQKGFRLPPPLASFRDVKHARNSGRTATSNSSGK
Procedure, shortened: (§1)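 CLC-0 mutants in the C212S background were transfected into HEK293 cells with lipofectamine and recorded 1–3 d later as excised inside-out patches. Both sides held 130 mM NaCl, 5 mM MgCl2, 10 mM HEPES and 1 mM EGTA, pH 7.4. CPA was perfused continuously onto the cytoplasmic face. Steady-state current over the last 10 ms was normalized to bracketing blocker-free controls and fitted to a Langmuir function for K1/2. Values are mean ± SEM of ~4–6 patches.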

[1] = molecular target: T2, wild-type CLC-0 (E166, C212S background) (Torpedo marmorata, UniProt P21564, C212S); details: for IC50: read-out: Apparent affinity (K1/2)
T2 sequence (P21564 1-805 C212S): T1 sequence (P21564 1-805 E166Y/C212S) with Y166E
Procedure, shortened: as §1

CLC-0 E166G mutant = molecular target: T3, CLC-0 E166G mutant (Torpedo marmorata, UniProt P21564, C212S/E166G); details: read-out: Apparent affinity (K1/2)
T3 sequence (P21564 1-805 E166G/C212S): T1 sequence (P21564 1-805 E166Y/C212S) with Y166G
Procedure, shortened: as §1

| SMILES | IC50 (CLC-0 E166Y mutant; −80 mV) | IC50 (CLC-0 E166Y mutant; −100 mV) | IC50 (CLC-0 E166Y mutant; −120 mV) | IC50 (CLC-0 E166Y mutant; −140 mV) | IC50 (CLC-0 E166Y mutant; −160 mV) | IC50 ([1]; −40 mV) | IC50 ([1]; −60 mV) | IC50 ([1]; −80 mV) | IC50 ([1]; −100 mV) | IC50 ([1]; −120 mV) | IC50 ([1]; −140 mV) | IC50 ([1]; −160 mV) | IC50 (CLC-0 E166G mutant; −40 mV) | IC50 (CLC-0 E166G mutant; −60 mV) | IC50 (CLC-0 E166G mutant; −80 mV) | IC50 (CLC-0 E166G mutant; −100 mV) | IC50 (CLC-0 E166G mutant; −120 mV) | IC50 (CLC-0 E166G mutant; −140 mV) | IC50 (CLC-0 E166G mutant; −160 mV) | further results |
| --- | --- | --- | --- | --- | --- | --- | --- | --- | --- | --- | --- | --- | --- | --- | --- | --- | --- | --- | --- | --- |
| O=C(O)COc1ccc(Cl)cc1 [CPA, p-chlorophenoxy acetate] | 1370 ± 50 µM | 700 ± 10 µM | 380 ± 10 µM | 220 ± 10 µM | 130 ± 10 µM | 9370 ± 330 µM | 5220 ± 230 µM | 2870 ± 200 µM | 1960 ± 210 µM | 1570 ± 190 µM | 1170 ± 190 µM | 1340 ± 250 µM | 300 ± 20 µM | 180 ± 10 µM | 140 ± 10 µM | 150 ± 10 µM | 180 ± 20 µM | 240 ± 30 µM | 320 ± 30 µM | IC50 (CLC-0 E166Y mutant; −40 mV): 6180 ± 670 µM; IC50 (CLC-0 E166Y mutant; −60 mV): 2790 ± 150 µM |
| CCCCCCCC(=O)O [octanoate] | 16700 ± 650 µM | 11200 ± 540 µM | 7430 ± 410 µM | 4990 ± 310 µM | 3360 ± 180 µM | 2610 ± 300 µM | 1290 ± 130 µM | 670 ± 50 µM | 390 ± 10 µM | 300 ± 20 µM | 260 ± 30 µM | 190 ± 40 µM | 225 ± 13 µM | 127 ± 8 µM | 85 ± 6 µM | 75 ± 6 µM | 82 ± 8 µM | 115 ± 14 µM | 175 ± 19 µM | effect on fast gate Po-V curve ([1]; various concentrations, initial tail current): shifts the fast gate Po-V curve toward more depolarized voltages |
